Assay results: ChEMBL document CHEMBL3351279, “Topoisomerase II inhibitors from the roots of Stellera chamaejasme L” (Bioorg Med Chem, 2014)
Calls of active or inactive are those of the source. The calls are words filed in the database; no cut-off is given here.

Assays:
[1] = test system: A549; assay: Cytotoxicity against human A549 cells after 72 hrs by SRB assay; format: functional, cell-based; conditions: A549, 72 h
Procedure, shortened: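 A549 cells grown in F12 with 10% heat-inactivated FBS (37°C, 5% CO2), seeded overnight, then exposed 72 h. Fixed in cold 10% TCA for 1 h at 4°C, stained with 4 mg/mL SRB in 1% acetic acid for 15 min, solubilized in 10 mM Tris-HCl, read at A560. Inhibition = [1 − A560treated/A560control]×100%; IC50 by Logit method, at least three independent tests.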

[2] = target: DNA topoisomerase 2-alpha (Homo sapiens) (UniProt P11388); assay: Inhibition of DNA topoisomerase-2 (unknown origin) assessed as inhibition of kDNA decatenation at 100 uM after 15 mins by agarose gel electrophoresis
[3] = target: T1, DNA topoisomerase 1 (Homo sapiens) (UniProt P11387); assay: Inhibition of DNA topoisomerase-1 (unknown origin) assessed as inhibition of supercoiled pBR322 relaxation up to 100 uM after 15 mins by gel electrophoresis
T1 sequence (whole entry): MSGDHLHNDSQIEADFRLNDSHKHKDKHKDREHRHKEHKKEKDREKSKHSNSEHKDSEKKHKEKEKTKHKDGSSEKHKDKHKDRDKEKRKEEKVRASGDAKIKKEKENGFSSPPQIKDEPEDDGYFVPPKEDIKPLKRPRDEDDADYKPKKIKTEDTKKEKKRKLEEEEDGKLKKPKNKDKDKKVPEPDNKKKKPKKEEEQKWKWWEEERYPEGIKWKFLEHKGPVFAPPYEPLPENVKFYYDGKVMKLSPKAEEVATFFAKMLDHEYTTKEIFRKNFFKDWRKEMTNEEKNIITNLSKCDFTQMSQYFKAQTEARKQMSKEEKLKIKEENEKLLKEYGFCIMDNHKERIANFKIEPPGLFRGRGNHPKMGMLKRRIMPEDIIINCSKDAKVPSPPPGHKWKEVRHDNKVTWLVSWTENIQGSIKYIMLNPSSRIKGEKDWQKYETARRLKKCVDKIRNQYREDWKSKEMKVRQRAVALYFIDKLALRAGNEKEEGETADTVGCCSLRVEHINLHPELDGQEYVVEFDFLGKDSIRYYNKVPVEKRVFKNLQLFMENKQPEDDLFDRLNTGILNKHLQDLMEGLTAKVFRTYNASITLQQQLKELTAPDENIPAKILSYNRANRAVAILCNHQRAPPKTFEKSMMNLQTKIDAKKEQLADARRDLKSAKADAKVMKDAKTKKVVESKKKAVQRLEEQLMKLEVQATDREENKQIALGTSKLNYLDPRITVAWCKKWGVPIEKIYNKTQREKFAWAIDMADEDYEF
Procedure, shortened: (§1)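 Supercoiled pBR322 relaxation with compounds at 100 µM. Topo I: 12.5 µg/mL DNA, 0.01 unit/µL enzyme, no ATP. Topo IIα: 6.67 µg/mL DNA, 0.0467 units/µL enzyme, 1 mM ATP. 37°C for 15 min, SDS stop, 1% agarose/TAE gel at 4 V/cm for 1 h, ethidium bromide stain.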

[4] = test system: A549; assay: Cell cycle arrest in human A549 cells assessed as accumulation at G2 phase at 300 nM after 24 hrs by propidium iodide staining-based flow cytometry (reference value: 18%); format: functional
[5] = test system: A549; assay: Cell cycle arrest in human A549 cells assessed as accumulation at G2/M phase at 10 to 300 nM after 24 hrs by propidium iodide staining-based flow cytometry; format: functional
[6] = target: DNA topoisomerase 2-alpha (Homo sapiens) (UniProt P11388); assay: Inhibition of DNA topoisomerase-2 (unknown origin) assessed as inhibition of supercoiled pBR322 relaxation at 100 uM after 15 mins by gel electrophoresis; procedure, shortened: as §1
[7] = test system: A549; assay: Induction of apoptosis in human A549 cells assessed as early apoptotic cells at 10 nM after 48 hrs by Annexin V/propidium iodide staining-based flow cytometry (reference value: 5.75%); format: functional
Procedure, shortened: (§2)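 After 48 h exposure, A549 cells resuspended in cold binding buffer with Annexin-V-FITC and PI, kept 10 min at room temperature in the dark, then analyzed on a FACSCalibur. Annexin-V+/PI− cells counted as early apoptotic.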

[8] = test system: A549; assay: Induction of apoptosis in human A549 cells assessed as early apoptotic cells at 30 nM after 48 hrs by Annexin V/propidium iodide staining-based flow cytometry (reference value: 5.75%); format: functional; procedure, shortened: as §2

Chain of DNA topoisomerase 2-alpha (Homo sapiens) (P11388 whole entry): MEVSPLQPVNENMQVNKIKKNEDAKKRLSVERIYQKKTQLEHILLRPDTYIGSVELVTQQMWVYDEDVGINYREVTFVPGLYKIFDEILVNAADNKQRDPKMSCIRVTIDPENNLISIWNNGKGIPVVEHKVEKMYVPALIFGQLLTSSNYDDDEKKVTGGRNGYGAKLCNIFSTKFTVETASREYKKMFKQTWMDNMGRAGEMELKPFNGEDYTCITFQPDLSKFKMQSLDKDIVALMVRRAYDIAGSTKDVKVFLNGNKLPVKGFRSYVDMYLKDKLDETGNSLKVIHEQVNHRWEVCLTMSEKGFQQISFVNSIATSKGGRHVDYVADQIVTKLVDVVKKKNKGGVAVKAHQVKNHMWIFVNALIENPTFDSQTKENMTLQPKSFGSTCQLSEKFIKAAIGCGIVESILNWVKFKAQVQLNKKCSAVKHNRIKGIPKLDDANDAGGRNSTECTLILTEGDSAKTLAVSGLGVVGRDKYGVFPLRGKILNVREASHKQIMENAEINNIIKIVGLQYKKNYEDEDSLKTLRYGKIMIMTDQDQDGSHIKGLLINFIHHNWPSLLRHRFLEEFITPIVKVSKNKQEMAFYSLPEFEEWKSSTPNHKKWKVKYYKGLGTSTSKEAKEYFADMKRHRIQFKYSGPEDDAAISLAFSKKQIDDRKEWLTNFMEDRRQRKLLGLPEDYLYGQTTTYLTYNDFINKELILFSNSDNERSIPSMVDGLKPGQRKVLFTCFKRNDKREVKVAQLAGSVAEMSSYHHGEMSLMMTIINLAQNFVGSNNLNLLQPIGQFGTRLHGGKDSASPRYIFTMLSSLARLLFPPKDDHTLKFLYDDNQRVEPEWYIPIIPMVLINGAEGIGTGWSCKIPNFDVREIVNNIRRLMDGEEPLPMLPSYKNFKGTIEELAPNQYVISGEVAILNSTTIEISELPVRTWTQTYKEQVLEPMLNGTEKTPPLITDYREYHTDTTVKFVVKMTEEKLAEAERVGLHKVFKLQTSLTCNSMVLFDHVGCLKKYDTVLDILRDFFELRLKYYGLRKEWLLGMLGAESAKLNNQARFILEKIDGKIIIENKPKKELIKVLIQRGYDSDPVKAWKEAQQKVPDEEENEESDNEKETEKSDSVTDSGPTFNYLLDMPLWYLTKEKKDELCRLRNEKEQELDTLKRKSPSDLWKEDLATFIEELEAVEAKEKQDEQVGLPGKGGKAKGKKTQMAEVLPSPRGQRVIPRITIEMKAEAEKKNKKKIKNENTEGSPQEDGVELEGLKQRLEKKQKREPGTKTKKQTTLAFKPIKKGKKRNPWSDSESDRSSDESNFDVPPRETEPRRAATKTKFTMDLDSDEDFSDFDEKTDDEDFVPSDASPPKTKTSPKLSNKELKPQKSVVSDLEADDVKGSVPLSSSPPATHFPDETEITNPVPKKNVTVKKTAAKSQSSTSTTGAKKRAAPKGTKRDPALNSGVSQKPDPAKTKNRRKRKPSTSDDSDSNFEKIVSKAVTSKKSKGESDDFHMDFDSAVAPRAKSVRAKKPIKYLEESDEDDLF

| inhibition [2] | inhibition [3] | inhibition [6] | Compound | IC50 [1] [µM] | other results |
| --- | --- | --- | --- | --- | --- |
| – | – | – | COc1cc(C[C@H]2COC(=O)[C@@H]2Cc2ccc3c(c2)OCO3)ccc1O | 0.273 | – |
| Active | inactive | Active | C=C(C)[C@]1(OC(=O)/C=C\C=C\CCCCCCCCC)C[C@@H](C)[C@@]2(O)[C@H]([C@H]1O)[C@@H]1O[C@]1(CO)[C@@H](O)[C@]1(O)C(=O)C(C)=C[C@H]12 | 0.0027 | Activity [4]: >50%; Activity [5]: Active; Activity [7]: 17.57%; Activity [8]: 19.94% |
| Active | inactive | Active | COc1cc([C@H]2OC[C@@H]3Cc4cc(OC)c(O)cc4C[C@@H]32)ccc1O | 1.53 | – |
| Active | inactive | Active | C=C(C)[C@@]1(O)[C@H](OC(=O)/C=C/C=C/CCCCCCCC)[C@@H]2[C@@H]3O[C@]3(CO)[C@@H](O)[C@]3(O)C(=O)C(C)=C[C@H]3[C@@]2(O)[C@H](C)[C@H]1OC(C)=O | 0.024 | – |
| – | – | Active | COc1cc([C@@H]2c3cc4c(cc3[C@@H](O[C@@H]3O[C@@H]5CO[C@@H](C)O[C@H]5[C@H](O)[C@H]3O)[C@H]3COC(=O)[C@H]23)OCO4)cc(OC)c1O | – | – |
| – | – | – | C=C(C)[C@]12C[C@@H](C)[C@@]34O[C@](CCCCCCCCC)(O[C@@H]1[C@@H]3[C@@H]1O[C@]1(CO)[C@@H](O)[C@]1(O)C(=O)C(C)=C[C@H]14)O2 [SIMPLEXIN] | 0.0003 | – |
| – | – | – | C=C(C)[C@@]12O[C@@]3(/C=C/C=C/CCCCCCCCC)O[C@@H]1[C@@H]1[C@@H]4O[C@]4(CO)[C@@H](O)[C@]4(O)C(=O)C(C)=C[C@H]4[C@@]1(O3)[C@H](C)[C@H]2OC(C)=O | 0.0004 | – |
| – | – | – | C[C@H]1CC=C2[C@H]1C[C@]1(O)C(=O)C[C@@]2(C)C1(C)CO (stereo not given in full) | 1.95 | – |

| Compound | inhibition [2] | inhibition [3] | inhibition [6] | IC50 [1] [µM] | other results |
| --- | --- | --- | --- | --- | --- |
| C=C(C)[C@]12C[C@@H](C)[C@@]34O[C@](/C=C/C=C/CCCCCCCCC)(O[C@@H]1[C@@H]3[C@@H]1O[C@]1(CO)[C@@H](O)[C@]1(O)C(=O)C(C)=C[C@H]14)O2 | Active | inactive | Active | 0.0007 | – |
